Source: ChEMBL document CHEMBL5150051, “Identification and Characterization of a Novel Indoleamine 2,3-Dioxygenase 1 Protein Degrader for Glioblastoma” (J Med Chem, 2022)
Activity calls are given as the source filed them. The calls are words filed in the database; no cut-off is given here.

Tests used:
[1] = molecular target: Indoleamine 2,3-dioxygenase 1 (Homo sapiens, UniProt P14902); assay: Binding affinity to IDO1 (unknown origin) assessed as dissociation constant by bio-layer interferometry assay
Sequence of Indoleamine 2,3-dioxygenase 1 (P14902 whole entry): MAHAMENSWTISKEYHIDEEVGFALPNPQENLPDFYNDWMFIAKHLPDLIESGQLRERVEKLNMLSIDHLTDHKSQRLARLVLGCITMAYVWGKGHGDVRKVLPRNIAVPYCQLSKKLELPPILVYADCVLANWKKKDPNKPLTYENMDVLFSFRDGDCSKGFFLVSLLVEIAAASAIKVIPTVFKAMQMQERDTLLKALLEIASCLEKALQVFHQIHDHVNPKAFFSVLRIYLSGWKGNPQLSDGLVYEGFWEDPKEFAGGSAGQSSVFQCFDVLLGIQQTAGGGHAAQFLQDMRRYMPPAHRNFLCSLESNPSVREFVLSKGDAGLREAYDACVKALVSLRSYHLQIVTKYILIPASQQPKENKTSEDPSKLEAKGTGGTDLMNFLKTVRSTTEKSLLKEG
Procedure, shortened: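 Bio-layer interferometry measured binding to IDO1 at 30 °C in PBS with 0.5% DMSO. Kd, kon and koff were derived.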

[2] = molecular target: Protein cereblon/Indoleamine 2,3-dioxygenase 1 (Homo sapiens, UniProt P14902+Q96SW2); assay: Protac activity at CRBN/IDO1 in human U87 cells assessed as decrease in phosphorylated NF-kappaB p65 in nucleus at 1 to 10 uM measured after 24 hrs by Western blot analysis; type: cell-based; details: dose 1-10 µM
Sequence of Protein cereblon/Indoleamine 2,3-dioxygenase 1 (P14902 whole entry, looked up): as the sequence (P14902 whole entry) above
Sequence of Protein cereblon/Indoleamine 2,3-dioxygenase 1 (Q96SW2 whole entry, looked up): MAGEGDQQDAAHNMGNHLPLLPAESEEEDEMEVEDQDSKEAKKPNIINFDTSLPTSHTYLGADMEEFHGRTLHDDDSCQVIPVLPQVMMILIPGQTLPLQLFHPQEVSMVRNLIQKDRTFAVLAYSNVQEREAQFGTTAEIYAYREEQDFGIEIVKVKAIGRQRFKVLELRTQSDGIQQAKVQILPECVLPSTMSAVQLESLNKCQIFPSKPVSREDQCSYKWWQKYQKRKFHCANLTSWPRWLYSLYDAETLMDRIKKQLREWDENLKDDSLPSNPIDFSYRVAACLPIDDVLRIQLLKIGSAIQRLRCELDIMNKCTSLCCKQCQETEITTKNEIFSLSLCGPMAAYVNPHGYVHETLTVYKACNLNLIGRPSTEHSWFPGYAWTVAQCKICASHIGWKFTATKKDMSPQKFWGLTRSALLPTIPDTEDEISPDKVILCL

[3] = molecular target: von Hippel-Lindau disease tumor suppressor/Indoleamine 2,3-dioxygenase 1 (Homo sapiens) (UniProt P14902+P40337); assay: Protac activity at IDO1/VHL in IFNgamma-stimulated human U87 cells assessed as IDO1 degradation at 10 uM measured after 24 hrs by Western blotting analysis relative to control; type: cell-based
Sequence of von Hippel-Lindau disease tumor suppressor/Indoleamine 2,3-dioxygenase 1 (Homo sapiens) (P14902 whole entry, looked up): as the sequence (P14902 whole entry) above
Sequence of von Hippel-Lindau disease tumor suppressor/Indoleamine 2,3-dioxygenase 1 (Homo sapiens) (P40337 whole entry, looked up): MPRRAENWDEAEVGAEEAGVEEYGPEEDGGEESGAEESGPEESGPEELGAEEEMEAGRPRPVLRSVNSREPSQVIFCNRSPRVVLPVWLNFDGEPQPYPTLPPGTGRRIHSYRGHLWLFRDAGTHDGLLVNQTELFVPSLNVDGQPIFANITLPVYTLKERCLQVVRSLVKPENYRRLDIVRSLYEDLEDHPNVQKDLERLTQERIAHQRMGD
Procedure, shortened: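 U87 GBM cells primed with human IFNγ 50 ng/mL for 24 h, then exposed to PROTAC at 10 μM for 24 h. Lysates run on western blot; IDO1 bands quantified by densitometry and expressed as percent of normalized IDO1 protein level.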

Row | Activity [3] [%] | Structure (SMILES) | Kd [1] [nM] | Activity [2]
1 | 0 | Cc1ncsc1-c1ccc(CNC(=O)[C@@H]2C[C@@H](O)CN2C(=O)[C@@H](NC(=O)C2(F)CC2)C(C)(C)C)c(OCCOCCOCCCN2CCC(Oc3ccc(NC(=O)[C@H](C)[C@H]4CC[C@@H](c5ccnc6ccc(F)cc65)CC4)cc3)CC2)c1 | – | –
2 | 91 | Cc1ncsc1-c1ccc(CNC(=O)[C@@H]2C[C@@H](O)CN2C(=O)[C@@H](NC(=O)C2(F)CC2)C(C)(C)C)c(OCCOCCOCCC(=O)N2CC(Oc3ccc(NC(=O)[C@H](C)[C@H]4CC[C@@H](c5ccnc6ccc(F)cc65)CC4)cc3)C2)c1 | – | –
3 | 0 | Cc1ncsc1-c1ccc(CNC(=O)[C@@H]2C[C@@H](O)CN2C(=O)[C@@H](NC(=O)C2(F)CC2)C(C)(C)C)c(OCCOCCOCCOCCOc2cc(NC(=O)[C@H](C)[C@H]3CC[C@@H](c4ccnc5ccc(F)cc54)CC3)ccc2Cl)c1 | – | –
4 | 3 | Cc1ncsc1-c1ccc(CNC(=O)[C@H]2C[C@H](O)CN2C(=O)[C@H](NCCCCCCCCCOc2cc(NC(=O)[C@H](C)[C@H]3CC[C@@H](c4ccnc5ccc(F)cc54)CC3)ccc2Cl)C(C)(C)C)cc1 | – | –
5 | 0 | Cc1ncsc1-c1ccc(CNC(=O)[C@@H]2C[C@@H](O)CN2C(=O)[C@@H](NC(=O)C2(F)CC2)C(C)(C)C)c(OCCCOc2cc(NC(=O)[C@H](C)[C@H]3CC[C@@H](c4ccnc5ccc(F)cc54)CC3)ccc2Cl)c1 | – | –
6 | 41 | Cc1ncsc1-c1ccc(CNC(=O)[C@@H]2C[C@@H](O)CN2C(=O)[C@@H](NC(=O)C2(F)CC2)C(C)(C)C)c(OCCCCCCCOc2ccc(NC(=O)[C@H](C)[C@H]3CC[C@@H](c4ccnc5ccc(F)cc54)CC3)cc2)c1 | – | –

Second part, the molecule before the results:

Row | Structure (SMILES) | Activity [3] [%] | Kd [1] [nM] | Activity [2]
7 | C[C@@H](C(=O)Nc1ccc(OC2CCN(C(=O)CCOCCOCCNc3cccc4c3C(=O)N(C3CCC(=O)N(C)C3=O)C4=O)CC2)cc1)[C@H]1CC[C@@H](c2ccnc3ccc(F)cc32)CC1 (some centres not stated) | – | 1100 | Active
8 | Cc1ncsc1-c1ccc(CNC(=O)[C@@H]2C[C@@H](O)CN2C(=O)[C@@H](NCCOCCOCCOCCOCCOc2ccc(NC(=O)[C@H](C)[C@H]3CC[C@@H](c4ccnc5ccc(F)cc54)CC3)cc2)C(C)(C)C)cc1 | 0 | – | –
9 | Cc1ncsc1-c1ccc(CNC(=O)[C@@H]2C[C@@H](O)CN2C(=O)[C@@H](NCCOCCOCCOc2cc(NC(=O)[C@H](C)[C@H]3CC[C@@H](c4ccnc5ccc(F)cc54)CC3)ccc2Cl)C(C)(C)C)cc1 | 0 | – | –
10 | Cc1ncsc1-c1ccc(CNC(=O)[C@@H]2C[C@@H](O)CN2C(=O)[C@@H](NCCOCCOc2ccc(NC(=O)[C@H](C)[C@H]3CC[C@@H](c4ccnc5ccc(F)cc54)CC3)cc2)C(C)(C)C)cc1 | 0 | – | –
11 | Cc1ncsc1-c1ccc(CNC(=O)[C@@H]2C[C@@H](O)CN2C(=O)[C@@H](NCCOCCOCCOCCOCCOCCOc2cccc(NC(=O)[C@H](C)[C@H]3CC[C@@H](c4ccnc5ccc(F)cc54)CC3)c2)C(C)(C)C)cc1 | 0 | – | –
